Data published in ChEMBL document CHEMBL1143966, “Design and synthesis of eugenol derivatives, as potent 15-lipoxygenase inhibitors” (Bioorg Med Chem, 2008).

What was measured:
[1] = Inhibition of soybean 15-lipoxygenase; parameters: species or system Glycine max
Outline: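 Soybean 15-lipoxygenase with linoleic acid substrate (final 134 µM) in 0.1 M borate buffer pH 9 at 20 ± 1 °C. Absorbance read at 234 nm for 60 s after enzyme addition. Inhibitor plus linoleic acid served as blank. At least six controls and three tubes per inhibitor solution. Enzyme kept on ice, with controls run at intervals. IC50 from linear interpolation around 50% activity.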

[2] = Partition coefficient, log P of the compound; type: physicochemical; conditions: octanol/water

| SMILES | IC50 [1] | logP [2] |
| --- | --- | --- |
| C=CCc1ccc(OC(=O)c2ccc(F)cc2)c(OC)c1 | 7.2 µM | 2.7 |
| C=CCc1ccc(OC(=O)C2CCCCC2)c(OC)c1 | 2.2 µM | 3.52 |
| C=CCc1ccc(OC(=O)c2ccccc2C)c(OC)c1 | 77.2 µM | 2.87 |
| C=CCc1ccc(OC(=O)c2ccc(Cl)cc2)c(OC)c1 | 134 µM | 2.79 |
| C=CCc1ccc(OC(=O)c2ccccn2)c(OC)c1 | 33.3 µM | 0.86 |
| C=CCc1ccc(OC(=O)C23CC4CC(CC(C4)C2)C3)c(OC)c1 | 0.017 µM | 4.82 |
| C=CCc1ccc(OC(=O)c2ccncc2)c(OC)c1 | 2.3 µM | 0.86 |
| C=CCc1ccc(OC(=O)c2ccc(C)cc2)c(OC)c1 | 14.6 µM | 2.87 |
| C=CCc1ccc(OC(=O)c2ccccc2Cl)c(OC)c1 | 168 µM | 2.79 |
| C=CCc1ccc(OC(=O)c2ccccc2F)c(OC)c1 | 6.7 µM | 2.7 |
| C=CCc1ccc(O)c(OC)c1 [EUGENOL] | 34.6 µM | – |

The remaining lines, values ahead:

| IC50 [1] | logP [2] | SMILES |
| --- | --- | --- |
| 5.2 µM | 2.79 | C=CCc1ccc(OC(=O)c2cccc(Cl)c2)c(OC)c1 |
| 23 µM | 1.86 | C=CCc1ccc(OC(=O)c2cccc(OC)c2)c(OC)c1 |
| 2.1 µM | 2.7 | C=CCc1ccc(OC(=O)c2cccc(F)c2)c(OC)c1 |
| 19 µM | 1.86 | C=CCc1ccc(OC(=O)c2ccc(OC)cc2)c(OC)c1 |
| 1.7 µM | 0.86 | C=CCc1ccc(OC(=O)c2cccnc2)c(OC)c1 |
| 11.4 µM | 2.87 | C=CCc1ccc(OC(=O)c2cccc(C)c2)c(OC)c1 |
| 4.4 µM | 2.25 | C=CCc1ccc(OC(=O)c2ccccc2)c(OC)c1 [EUGENYL BENZOAT] |
